# High-throughput results from PubChem BioAssay.
# Sampled rows, rich in hits. Any-hit rate of the full collection: about 2.7%.
# PLK1 PBD inh: Plk1 (human) PBD binding inhibition; Plk1 PBD phosphopeptide binding, fluorescence polarization; inhibition, %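 (tested at about 20 µM)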; 97,000 compounds, 0.13% hits; AID 693; in the data active = inhibition above about 34%, passing the limit was not always enough
# Target sequence (P53350 whole entry, looked up): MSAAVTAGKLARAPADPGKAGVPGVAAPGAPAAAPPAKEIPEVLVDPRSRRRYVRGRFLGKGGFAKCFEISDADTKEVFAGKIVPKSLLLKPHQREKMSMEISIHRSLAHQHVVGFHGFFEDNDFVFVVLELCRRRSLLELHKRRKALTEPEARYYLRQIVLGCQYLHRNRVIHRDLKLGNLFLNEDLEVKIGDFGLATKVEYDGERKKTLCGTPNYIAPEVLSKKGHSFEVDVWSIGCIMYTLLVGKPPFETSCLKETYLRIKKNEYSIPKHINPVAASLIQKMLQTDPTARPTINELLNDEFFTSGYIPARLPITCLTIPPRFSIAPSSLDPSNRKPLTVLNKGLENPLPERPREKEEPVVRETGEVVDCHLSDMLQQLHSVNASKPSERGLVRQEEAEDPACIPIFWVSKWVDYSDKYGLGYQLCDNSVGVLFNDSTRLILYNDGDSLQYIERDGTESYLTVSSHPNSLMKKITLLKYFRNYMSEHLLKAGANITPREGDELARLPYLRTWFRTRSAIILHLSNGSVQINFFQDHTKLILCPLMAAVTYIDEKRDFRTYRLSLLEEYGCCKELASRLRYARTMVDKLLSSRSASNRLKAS
# DAT uptake mod: modulates human dopamine transporter uptake under cocaine; LLC-PK1 hDAT cells, [14C]-dopamine uptake with cocaine IC80; actives deviate in either direction; B-score at 10 µM; 110,000 compounds, 1.3% hits; Q01959;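 active = Z score or B-score, a plate-position-corrected score, falls beyond the plate's 99.7% confidence bounds, in either direction; inactive = both scores lie inside the 99.7% bounds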;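 also: scored against the spread of the other compound wells on the same plate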
# PTPN22 act: LYP (human) phosphatase activation | Q9Y2R2 | recombinant LYP, DiFMUP fluorescence; 0 = plate median, 100 = signal doubled | activation, % at 2 µM | 96,000 compounds, 0.11% hits | AID 697;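 active = activation at 2 µM above a set limit, the mean plus 5 SD, cut at about 37% in these data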
# PLK1 kinase inh: blocks human PLK1 kinase activity | P53350 | recombinant PLK1 kinase, TR-FRET peptide phosphorylation | inhibition, % at 10 µM | 97,000 compounds, 0.53% hits | AID 619;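 active = inhibition of 50% or more in the single-concentration screen; inactive = inhibition below 50%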;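 also: 0% = DMSO max control and 100% = H-89 dihydrochloride min control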
# LYP inh 2: LYP (human) phosphatase inhibition; recombinant LYP catalytic domain, DiFMUP fluorescence; 96,000 compounds, 0.21% hits; Q9Y2R2; AID 640; inhibition, % at 2 µM;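 active = inhibition at 2 µM at or above a set limit, the screen mean plus 3 SD, cut at about 24% in these data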;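 also: 0% = DMSO with enzyme and 100% = enzyme fully blocked by orthovanadate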
# HIV Rev-RRE inh: inhibitors of HIV-1 Rev-RRE RNA interaction; P05866; Rev peptide-RRE RNA binding, FRET; inhibition, % at 8 µM; 97,000 compounds, 0.79% hits; AID 704;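 active = inhibition above the screen-wide mean plus 3 SD, cut at about 35% in these data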;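 also: 0% = median DMSO wells and 100% = median Neomycin B control wells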
#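 Material: labelled RRE RNA duplex and labelled Rev peptide / Buffer or medium: HEPES pH 7.5 salt buffer with EDTA / Compound dosing: single point, 8 µM final nominal compound concentration / Benchmarks: DMSO low control, neomycin B high control / Timing: 5 min preincubation and 15 min binding, 25 °C / Technique: FRET fluorescence readout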
# PLK1 inh conf: confirmation of human PLK1 kinase inhibitors | recombinant PLK1 kinase, TR-FRET peptide phosphorylation | inhibition, % at 10 µM | shares compounds with PLK1 kinase inh | AID 744 | 210 compounds, 20% hits;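 active = inhibition at or above 50% in each of two repeat confirmation tests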;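 also: 0% = DMSO max control and 100% = H-89 kinase-blocked min control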
# TR-FRET interf: Plk1 assay compound interference counter-screen hit | Plk1 TR-FRET assay interference, compound added post-reaction | shares compounds with PLK1 kinase inh | 210 tested, under 10 active | inhibition (interference), % at 10 µM;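 active = both duplicate runs show 50% or greater inhibition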;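 also: 0% = DMSO max control and 100% = H-89 min control inhibited reaction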
# * = called active by the depositor; . = not tested or not shown; [ ] = another dose, or the depositor's remark.
SMILES,PLK1 PBD inh,DAT uptake mod,PTPN22 act,PLK1 kinase inh,LYP inh 2,HIV Rev-RRE inh,others
CCC(CC)c1nnc(NC(=O)CCCN2C(=O)c3ccccc3C2=O)s1,22,1.1,-7,-3,8,5,
COc1ccc(-c2nc(CS(=O)CC(=O)NCc3ccc(Cl)cc3)c(C)o2)cc1 (stereo not given),-1,0.28,.,70*,.,9,
Cc1ccc(-c2nc(CS(=O)CC(=O)NCCCN3CC(C)CC(C)C3)c(C)o2)cc1 (stereo not given),-6,-0.18,.,76*,.,5,PLK1 inh conf=-15;TR-FRET interf=-56
CCn1c(SCC(=O)N2CCOCC2)nc(O)cc1=O,-13,-0.81,.,71*,.,2,PLK1 inh conf=-15;TR-FRET interf=-51
O=[N+]([O-])c1ccc(N2CCN(S(=O)(=O)c3ccccc3)CC2)cc1NCc1cccnc1,5,-0.48,-1,-9,7,6,
Cc1ccc(S(=O)(=O)C(C)C(=O)c2ccc3c(c2)OCCO3)cc1 (stereo not given),1,-1.1,-10,-4,12,1,
Cn1c(Cn2c(=O)sc3ccccc32)nnc1SCC(=O)NC1CCCCC1,.,-0.099,.,.,.,.,
Cc1cc2ccccc2c(=O)n1CC(=O)NCC(=O)N(C)Cc1ccccc1,.,-7.8*,.,.,.,.,
Cc1nn(Cc2ccc(F)cc2)c(C)c1NC(=O)c1cnn2c1NC(c1cccs1)CC2C(F)(F)F (stereo not given),-17,2.9*,-8,3,6,6,
CC(=O)N1CCC(N(C(=O)Nc2c(F)cccc2F)C(C)C)CC1,-2,-1.9,-1,-14,-2,10,
CCn1cc(C(=O)NCc2cccs2)c(=O)c2ccc(C)nc21,-6,2.9*,26,-13,-27,2,
O=c1/c(=C\c2cccn2-c2ccccc2)sc2nc3ccccc3n12,.,-0.68,.,.,.,.,
Oc1c(Cl)cc(Cl)cc1Sc1cc(Cl)cc(Cl)c1O,.,-4.3*,.,.,.,.,
COC(C[C@@H](O)[C@H](C)[C@@H](O)COCc1ccccc1)OC,.,-0.47,.,.,.,.,
COC(=O)C1C2C=CC3(CN(c4cccc(Cl)c4)C(=O)C13)O2 (stereo not given),-34,-0.93,.,74*,.,13,PLK1 inh conf=-2;TR-FRET interf=-50
COC(=O)c1c(=O)n(O)c2ccc(OC)cc2[n+]1[O-],-13,-1.2,-8,-8,6,41*,
Cc1ccc(NCc2nnc(SCCN3CCCCC3)n2CC2CCCO2)cc1Cl (stereo not given),-5,2.4*,3,-4,-4,11,
C=CCSc1nc(-c2ccccc2)c2cc(Cl)ccc2n1,13,-1.6*,-3,78*,9,23,PLK1 inh conf=-9;TR-FRET interf=-51
CCOc1c2ccc(C(=O)N[C@H](C)C3CCCCC3)cc2nn1CC,-23,0.6,9,-9,-6,7,
Cc1ccc(CC(=O)NCc2ccc3c(c2)OCO3)cc1,-14,-1.9,1,-3,2,10,
CCOC(=O)c1c(C)n(C)c2ccc(OCC(O)CN3CCN(C)CC3)cc12 (stereo not given),9,-0.074,.,75*,.,11,PLK1 inh conf=-7;TR-FRET interf=-44
COc1ccc(S(=O)(=O)Cc2ccc(C(=O)N3CCN(c4cccc(C)c4)C(C)C3)o2)cc1 (stereo not given),-6,0.77,.,73*,.,8,PLK1 inh conf=-3;TR-FRET interf=-51
Nc1ccc(S(N)(=O)=O)cc1,.,-0.97,.,.,.,.,
CNc1nnc(-c2cc3cc(Cl)ccc3oc2=O)s1,-6,0.14,-2,0,4,79*,
CC1CCc2cc(F)ccc2N1C(=O)CSc1nnc2c(n1)[nH]c1ccc(F)cc12 (stereo not given),24,1.2,-3,-14,7,8,
SMILES,PLK1 PBD inh,DAT uptake mod,PTPN22 act,PLK1 kinase inh,LYP inh 2,HIV Rev-RRE inh,others
CC1(C)Cc2c(C#N)c(N3CCCC3)nc(-c3ccco3)c2CO1,-21,0.58,.,51*,.,11,
COC(=O)C1=C(C)OC(N)=C(C#N)C1c1cc(C)sc1C (stereo not given),12,0.41,11,5,-14,1,
CCCCOC(=O)CCn1c(=S)oc2ccccc21,13,-0.93,14,125*,-17,5,PLK1 inh conf=-8;TR-FRET interf=-52
CCOC(=O)Cn1c(CN(Cc2ccccc2)Cc2ccccc2)nc2c1c(=O)n(C)c(=O)n2C,17,3.8*,-10,-6,8,0,
Cn1cccc1/C=C1\CCC/C(=C\c2cccn2C)C1=O,-220,0.18,9,-12,-9,136*[fluorescence artefact?],
Nc1ccc2oc3ccc(N)cc3c(=O)c2c1,-5,0.0076,7,-1,-4,37*,
CN1CC(=O)N2[C@H](c3ccc4c(c3)OCO4)c3[nH]c4ccccc4c3C[C@@H]2C1=O,.,0.85,.,.,.,.,
COc1cc(-c2nnc(SCc3cc(=O)oc4cc(O)c(O)cc34)o2)cc(OC)c1OC,2,-0.55,-32,77*,31*,-20,PLK1 inh conf=26;TR-FRET interf=1
OC(CN1C2=NCCCN2c2ccccc21)c1ccc(Cl)cc1 (stereo not given),-14,0.94,.,80*,.,0,PLK1 inh conf=-3;TR-FRET interf=-54
COc1ccccc1CN=Cc1[nH]c2ccc(Br)c(Cl)c2c1O,-134,-0.22,10,-21,-8,87*[fluorescence artefact?],
COc1ccccc1N1C(N)=NC(N)=NC1(C)C,10,-0.44,6,79*,-8,10,PLK1 inh conf=4;TR-FRET interf=-55
CCOC(=O)[C@@H]1[C@H]2COc3ccccc3[C@@H]2N2C(=O)N(c3cccc(F)c3)C(=O)[C@]12C,.,0.19,.,.,.,.,
CC1CCCN(c2nc3ccccc3nc2C(C#N)S(=O)(=O)c2cccs2)C1 (stereo not given),-27,-0.52,12,-25,-14,15,
Cc1ccc(/C=c2/sc3nnc(-c4ccccc4Cl)n3c2=O)o1,-4,1.7,2,-11,-4,4,
Cc1cccc(Nc2ncnc3nc[nH]c23)c1,9,0.79,2,76*,-5,9,PLK1 inh conf=81*;TR-FRET interf=-48
OC(COc1c(Cl)cc(Cl)cc1Cl)CN1CCCCC1 (stereo not given),-1,-0.59,8,54*,-11,0,
COCCn1c(-c2cc(OC)c(OC)c(OC)c2)nc2oc3ccccc3c(=O)c2c1=O,.,-0.0075,.,.,.,.,
COc1cc(OC)cc(C(=O)N2CCN(c3ncccn3)CC2)c1,3,-0.33,4,-14,-4,3,
COc1ccc(/C=C2/C(=O)N=C(N)N2C)cc1OC,-22,-0.48,5,-9,-3,11,
Cc1cccc(NS(=O)(=O)c2cc(C(=O)NCCC3=CCCCC3)ccc2Cl)c1,-29,1.8,7,-11,-2,5,
c1ccc(COc2ccc(Nc3ncnc4nc[nH]c34)cc2)cc1,-19,-0.017,1,72*,-4,4,PLK1 inh conf=44;TR-FRET interf=-52
O=C(c1ccc([N+](=O)[O-])cc1)N(Cc1ccc(Cl)cc1)N1C(=O)CCCC1=O,-20,-6.6*,1,-8,2,4,
NC(=O)CSc1nnc(CCc2nc3ccccc3[nH]2)n1-c1ccccc1,-8,.,-3,-5,3,5,
